Measured values collected from several papers.
Each line is one published result; the experiments were not run side by side.
PPO3: PPO3 (Agaricus bisporus, UniProt C7FF04)
OPRK1: Kappa-type opioid receptor (OPRK1, Homo sapiens, UniProt P41145)
HTR2A: 5-hydroxytryptamine receptor 2A (HTR2A, Homo sapiens, UniProt P28223)

COc1cc(/C=C/C(=O)O)ccc1OCc1cn(CC(=O)NCCc2ccccc2)nn1  inhibition (PPO3; enzyme activity; inhibitor; 40 µM): 10.4%
c1cncc([C@@H]2CCCN2)c1  inhibition (OPRK1; ligand displacement; 50 µM): -6.74%
COc1cc2c3c(c1OC)-c1c(OC)ccc(Br)c1CC3N(C)CC2 (stereo not drawn)  inhibition (HTR2A; ligand displacement; radioligand; 10 µM): 80%
COc1cc(/C=C/C(=O)O)ccc1OCc1cn(CC(=O)Nc2cccc(Cl)c2)nn1  inhibition (PPO3; enzyme activity; inhibitor; 40 µM): 11.4%
CC(C)CC(=O)OC[C@H]1O[C@@](C#N)(c2ccc3c(N)ncnn23)[C@H](O)[C@@H]1O  inhibition (HTR2A; cell-free assay; 20 µM): 5%
COc1cc2cc3c4c(cc(OC)c(OC)c4c2cc1OC)CCN3C  inhibition (HTR2A; ligand displacement; radioligand; 10 µM): 10%
CC[C@H](C)[C@@H](C(=O)N1CCC[C@H]1c1nccs1)N(C)C(=O)[C@H](CC(C)C)N(C)C(=O)[C@H](Cc1ccc(OC)cc1)N(C)C(=O)/C=C(\C)OC  inhibition (Cannabinoid receptor 1 (CNR1, Homo sapiens, UniProt P21554); β-arrestin recruitment; antagonist; 20 µM): 53%
CN1CCC[C@H]1c1cccnc1  inhibition (OPRK1; ligand displacement; 50 µM): -10.9%
COc1cc2c(cc1OC)-c1c(OC)c(OC)cc3c1[C@H](C2)N(C)CC3  inhibition (HTR2A; ligand displacement; radioligand; 10 µM): 65%
COc1cc(/C=C/C(=O)O)ccc1OCc1cn(CC(=O)Nc2ccc([N+](=O)[O-])cc2)nn1  inhibition (PPO3; enzyme activity; inhibitor; 40 µM): 14%
COc1cc2c3c(c1OC)-c1c(OC)ccc(Cl)c1CC3N(C)CC2 (racemic)  inhibition (HTR2A; ligand displacement; radioligand; 10 µM): 70%
COc1cc(/C=C/C(=O)O)ccc1OCc1cn(CC(=O)Nc2ccccc2Cl)nn1  inhibition (PPO3; enzyme activity; inhibitor; 40 µM): 16.2%
